Only some compounds are listed: those with a hit (about 4.5% of all), similar ones and a draw of the others.
RGS4 act: RGS4 potentiation or activation | actives 0.92% (n = 310,000) | HEK293 M3R/inducible RGS4, carbachol calcium flux Fluo4; stronger effect = lower value | B-score at 10 µM;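 active = B-score of the integrated calcium signal more than 4 SD below the library mean, with starting fluorescence not abnormally high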;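 note: negative B-score means reduced calcium response which marks RGS4 activation or potentiation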
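test system = M3R-expressing HEK293 line, RGS4 induced by doxycycline | probe or stimulus = carbachol at ECmax as muscarinic agonist stimulus | timing = dye loading 30 min 37 °C, buffer rest 30 min RT | signal = calcium dye Fluo4 fluorescence | evaluation = B score from integrated fluorescence ratio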
PHOSPHO1 inh: inhibitors of human PHOSPHO1 phosphatase; Q8TCT1; recombinant PHOSPHO1, absorbance phosphatase assay; inhibition, % at 13.3 µM; actives 1.1% (n = 290,000); in the data active = inhibition above about 60%
Target sequence (Q8TCT1 whole entry, looked up): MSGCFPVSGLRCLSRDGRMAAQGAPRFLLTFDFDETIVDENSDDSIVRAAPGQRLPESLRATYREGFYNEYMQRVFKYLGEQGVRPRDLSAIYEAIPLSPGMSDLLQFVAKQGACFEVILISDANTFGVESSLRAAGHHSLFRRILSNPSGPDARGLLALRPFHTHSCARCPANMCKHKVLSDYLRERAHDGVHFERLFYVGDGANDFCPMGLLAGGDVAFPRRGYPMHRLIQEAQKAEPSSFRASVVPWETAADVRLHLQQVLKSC
MrgX1 ag: agonists of human MrgX1 receptor. AID 588627. MrgX1-HEK293 cells, Fluo-4 calcium fluorescence, agonist mode; stronger effect = higher value. actives 0.44% (n = 310,000). B-score at 10 µM;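 active = calcium response B-score plate-corrected fluorescence ratio at least 3 library SD, with starting fluorescence B-score inside 5 SD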
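Material – MrgX1-expressing HEK293 cells · Input – 15,000 cells seeded per well · Dosing – compound as first of three additions · Times – overnight seeding, then 1 h dark dye loading · Measured by – kinetic Fluo-4 NW fluorescence of intracellular calcium · Read-out – B-scored fluorescence response ratio · Benchmarks – positive and negative control wells on each plate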
MrgX1 allo act: human MrgX1 positive allosteric modulation, primary screen; Q96LB2; MrgX1-HEK293, Fluo-4 calcium flux, FDSS; stronger effect = higher value; B-score at 10 µM; actives 0.63% (n = 310,000); AID 588675;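 active = plate-corrected calcium response at least 3 library SD above typical, normal starting fluorescence, not activating the receptor alone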;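 note: compound read alongside a low EC10 to EC30 dose of BAM8-22 agonist; peak minus trough fluorescence over baseline measured at the second addition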
RGS4 block: inhibitors of human RGS4; P49798; HEK293 M3R/RGS4 inducible, Fluo-4 calcium flux; stronger effect = higher value; triggered by carbachol at its EC20; B-score at 10 µM; actives 0.45% (n = 310,000);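 active = B-score, a plate-corrected calcium signal, over three deviations above library mean, with baseline fluorescence within five deviations of library mean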;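 note: RGS4 expression induced by doxycycline in cells with stable M3 receptor; B-score is computed from the integrated fluorescence ratio over baseline after carbachol; higher B-score means a larger calcium signal and so more RGS4 inhibition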
Target sequence (P49798 whole entry, looked up): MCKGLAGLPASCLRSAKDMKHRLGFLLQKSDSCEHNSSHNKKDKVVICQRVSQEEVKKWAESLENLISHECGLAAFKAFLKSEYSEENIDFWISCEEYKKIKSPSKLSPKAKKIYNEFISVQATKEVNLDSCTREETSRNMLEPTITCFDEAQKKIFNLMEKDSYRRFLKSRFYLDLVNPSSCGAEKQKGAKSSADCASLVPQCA
MrgX1 antag: blocks BAM8-22 activation of human MrgX1 receptor; MRGX1-HEK293 calcium flux, Fluo-4, BAM8-22 antagonism; stronger effect = lower value; actives 1.3% (n = 310,000); Q96LB2; B-score at 10 µM;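 active = calcium-response B-score plate-corrected more than 3 library SD below zero, starting fluorescence within 5 deviations, no agonist response on first addition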;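 note: peak minus trough fluorescence over baseline after final BAM8-22 challenge near maximal dose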
RGS4 block valid: RGS4 inhibitor validation; shares compounds with RGS4 block; HEK293 M3R/RGS4, carbachol calcium Fluo-4 fluorescence; carbachol added at its EC20; 0 = buffer wells, 100 = carbachol control; calcium response, % at 10 µM; actives 65% (n = 1,700); AID 492999;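 active = duplicate-averaged calcium response above the buffer-only control mean plus 5 SD of those controls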;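 note: integrated fluorescence ratio F max minus min over baseline F0; higher response in RGS4-induced cells means RGS4 inhibition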
RGS4 uninduced: non-induced cell nonspecific activity of RGS4 inhibitors; shares compounds with RGS4 block; AID 493000; actives 20% (n = 1,900); HEK293 M3R non-induced, carbachol calcium Fluo-4; submaximal (EC20) carbachol stimulus; buffer wells 0%, carbachol control wells 100%; activity (percent), % at 10 µM; call rule not given here;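 note: RGS4 induction absent so cells express M3R without RGS4; higher means more calcium signal and flags a non-specific hit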
RGS4 inh ctr2: signal in non-induced cells without carbachol, RGS4 inhibitor counter-screen | HEK293 M3R/RGS4 non-induced, Fluo-4 calcium, no carbachol; normalised: buffer wells 0%, carbachol wells 100% | shares compounds with RGS4 block | calcium response (agonist-mode artifact), % at 10 µM | actives 22% (n = 1,900) | AID 493001;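 active = duplicate-averaged calcium rise in uninduced cells above buffer wells' mean plus 5 SD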
Numbers stand for hits; 0 = inactive; - = no result shown.

SMILES	RGS4 act	PHOSPHO1 inh	MrgX1 ag	MrgX1 allo act	RGS4 block	MrgX1 antag	RGS4 block valid	RGS4 uninduced	RGS4 inh ctr2
CCN(CC)c1ccc(C(=O)OCC(=O)NCC2CCCO2)cc1 (stereo not drawn)	0	0	0	0	0	0	-	-	-
CC(=O)N1CCc2cc(S(=O)(=O)NC(C)c3ccccc3)ccc21 (stereo not drawn)	0	0	0	0	0	0	0	0	0
Cc1ccc(S(=O)(=O)NCCc2ccccc2)cc1	0	0	0	0	0	0	-	-	-
COc1cc(C#N)c(N=C(SCC#N)N2CCOCC2)cc1OC	0	0	0	0	0	0	-	-	-
O=C(O)CSc1nc(-c2ccccc2)nc2c1oc1ccccc12	0	0	0	0	0	0	0	0	0
S=C(Nc1ccccc1)Nc1nc2ccccc2n1CCOc1ccc(Br)cc1	0	0	0	0	5	0	10%	0	0
O=C1NC(=O)/C(=C/c2ccc(-c3cc(C(=O)O)ccc3Cl)o2)S1	0	0	0	0	6.16	0	12.5%	0	0
C/C(=N\NC(=O)CCC(=O)Nc1ccccc1)c1cccs1	0	0	0	0	0	0	-	-	-
Cc1cccc(NC2=NCC(=O)N2Cc2ccccc2)c1	0	0	0	0	0	0	-	32.0%	0
COc1cc(/C=C(\C#N)C(=O)Nc2ccc(C(=O)O)cc2)ccc1OC(=O)c1cccc(F)c1	0	0	0	0	0	0	-	-	-
COc1ccccc1-c1c(-c2ccc(OCC(=O)NN)cc2O)n[nH]c1C(F)(F)F	0	0	0	0	0	0	-	0	0
COCC(=O)N1CCN(c2cccc(C(F)(F)F)c2)CC1	0	0	0	0	0	0	-	-	-
CCOC(=O)[C@@H]1[C@H]2COc3cc(OC)ccc3[C@@H]2N2C(=O)N(c3ccc(Cl)cc3)C(=O)[C@@]12C	0	0	0	0	0	0	0	0	0
Cc1cc(Br)cc(C=Nc2ccc(N3CCOCC3)cc2)c1O	0	-	0	0	5.8	0	21%	40%	168%
c1ccc2c(c1)nc(N1CCCCC1)c1ccccc12	0	0	0	0	7.6	0	53.5%	84.0%	0
c1ccc2c(-c3[nH]ncc3CNCCCn3ncc4ccccc43)cccc2c1	0	0	0	0	0	0	-	-	-
CCOC(=O)c1c(-c2ccc(C)o2)csc1NC(=O)CSc1nnnn1-c1ccccc1	0	0	0	0	9.9	0	0	0	0
Cc1cc(=O)n2nc(N3CCCC3C(=O)Nc3cccc(F)c3)sc2n1 (stereo not drawn)	0	0	0	0	0	0	-	-	-
COc1ccc(-c2[nH]ncc2CN2CCN(c3ccc(F)cc3)CC2)cc1	0	0	0	0	0	0	-	-	-
Clc1ccccc1Nc1ncnc2c1nnn2Cc1ccccc1	0	0	0	0	0	0	-	-	-
COc1cc(C(C(=O)NC2CCCCC2)N(C(=O)Cc2c[nH]c3ccccc23)c2ccccc2C)cc(OC)c1OC (stereo not drawn)	0	0	0	0	4.86	0	7.5%	0	0
Cn1c(CCNC(=O)c2ccccc2)nc2cc(NC(=O)c3ccco3)ccc21	0	0	0	0	0	0	0	0	0
O=S1(=O)CCC(N=Cc2ccc(-c3ccc(Cl)cc3)o2)C1 (stereo not drawn)	0	0	0	0	5.68	0	7.5%	0	0
CC1CCN(c2nc(N3CCCCC3)nc(N3CCCCC3)n2)CC1	0	0	0	0	8.7	0	44%	55%	0
Cn1c(SCC(=O)Nc2ccc3c(c2)oc2ccccc23)nnc1-c1ccccc1	0	0	0	0	5.13	0	7.5%	0	0
CCN(CC(=O)Nc1ccc(NC(C)=O)cc1)C(=O)COc1ccc2ccccc2c1	0	-	0	0	0	0	-	-	-
